# A selection: hits, their analogues and other compounds. The true share with any hit is near 2%.
# STEP inh = STEP phosphatase inhibitors, primary screen, biochemical, fluorescence intensity, uHTS; Tyrosine-protein phosphatase non-receptor type 5 (Homo sapiens), P54829; AID 588621, 2011; recombinant STEP, OMFP fluorogenic substrate; inhibition, % at 20 µM; actives 0.25% (n = 360,000);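 active = inhibition at 20 µM, scaled per plate between control wells, above about 37%, limit read from the data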;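 also: 0% = DMSO with enzyme and substrate and 100% = substrate only without enzyme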
#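 Material: STEP (striatal-enriched tyrosine phosphatase) enzyme, cell-free; Compound dosing: 20 µM single dose in 1% DMSO; Technique: fluorescence read at 480 nm ex / 540 nm em; Times: reaction 20 min, ambient temperature; Medium: 50 mM Bis-Tris pH 6.0 with 2.5 mM DTT and 0.005% Tween 20; Also added: OMFP at 25 µM.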
# Scp-1 inhibitor = Scp-1 phosphatase inhibitors, primary screen, biochemical, colorimetric, uHTS | Carboxy-terminal domain RNA polymerase II polypeptide A small phosphatase 1 (Homo … | Recombinant Scp1, phosphopeptide, malachite green phosphate absorbance | inhibition, % at 20 µM | actives 0.88% (n = 340,000) | AID 493091, 2011;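 active = inhibition above about 50% at 20 µM, limit read from the data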;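 also: plate controls were DMSO wells with enzyme for no effect and wells lacking enzyme for full effect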
# Target sequence (Q9GZU7 76-261 limits assumed): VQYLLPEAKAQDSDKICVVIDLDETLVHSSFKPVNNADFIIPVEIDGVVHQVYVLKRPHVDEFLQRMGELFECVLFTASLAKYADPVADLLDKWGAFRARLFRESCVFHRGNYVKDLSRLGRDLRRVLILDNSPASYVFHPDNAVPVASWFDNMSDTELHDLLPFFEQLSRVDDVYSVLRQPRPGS
#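 Material – SCP-1 phosphatase catalytic domain, residues 76-261 · Buffer or medium – Acidic Tris acetate buffer with magnesium and detergent · Also added – Phospho 17-mer peptide substrate · Compound – single 20 µM dose, 1% DMSO · Times – 45 min room-temperature reaction, 5 min colour, 30 min stabiliser · Technique – Phosphate-binding colour reagent, absorbance read at 630 nm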
# DNMT1 block = human DNMT1 methyltransferase inhibitors, primary screen, biochemical, molecular beacon, fluorescence, HinP1I cleavage, uHTS; DNA (cytosine-5)-methyltransferase 1 (Homo sapiens), P26358; inhibition (reported as % activation of signal), % at 10 µM; actives 0.83% (n = 360,000); in the data active = inhibition above about 50%
# Rpn11 inh = Rpn11 (PSMD14) deubiquitinase inhibitors, primary screen, biochemical, fluorescence polarization, uHTS; 26S proteasome non-ATPase regulatory subunit 14 (Homo sapiens), O00487; human 26S proteasome, Ub4-pepOG fluorescence polarization; 20S core pre-blocked with epoxomicin; inhibition, % at 20 µM; actives 0.59% (n = 360,000); AID 588493, 2011;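 active = inhibition at 20 µM, scaled to each plate's controls, above about 33%, limit read from the data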
# Target sequence (O00487 whole entry, looked up): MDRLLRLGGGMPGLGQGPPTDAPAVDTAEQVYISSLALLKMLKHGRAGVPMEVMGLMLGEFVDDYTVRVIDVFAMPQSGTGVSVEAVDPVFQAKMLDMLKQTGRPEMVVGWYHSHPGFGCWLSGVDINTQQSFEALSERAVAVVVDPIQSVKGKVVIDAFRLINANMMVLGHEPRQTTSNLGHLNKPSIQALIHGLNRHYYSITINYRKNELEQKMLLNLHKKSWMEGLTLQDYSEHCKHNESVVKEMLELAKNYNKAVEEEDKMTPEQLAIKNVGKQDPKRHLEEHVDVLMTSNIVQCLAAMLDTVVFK
# LMPTP block = LMPTP phosphatase inhibitors, primary screen, biochemical, fluorescence intensity, uHTS | Low molecular weight phosphotyrosine protein phosphatase (Homo sapiens), P24666 | recombinant LMPTP-A, OMFP fluorogenic substrate | inhibition, % at 20 µM | actives 0.22% (n = 360,000) | AID 651560, 2012;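 active = compounds that cut the enzyme signal by at least half of the control window in the single-dose screen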;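 also: plate controls were DMSO wells with enzyme plus substrate for no effect and substrate without enzyme for full effect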
# Target sequence (P24666 whole entry, looked up): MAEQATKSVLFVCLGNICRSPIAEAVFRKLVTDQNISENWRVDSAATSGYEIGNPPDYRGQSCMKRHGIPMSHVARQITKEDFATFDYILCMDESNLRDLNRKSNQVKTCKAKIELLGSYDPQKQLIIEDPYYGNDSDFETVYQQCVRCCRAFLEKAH
#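 material = LMPTP-A | quantity = 0.625 nM enzyme | reagent = OMFP substrate, 400 µM final | buffer or medium = Bis-Tris pH 6.0, DTT, detergent | detection = endpoint fluorescence intensity from OMFP dephosphorylation | dosing = single 20 µM dose | read-out basis = % inhibition relative to no-enzyme and uninhibited control wells | control set = no-enzyme and uninhibited controls | timing = 50 min at room temperature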
# Scp-1 conf = Scp-1 phosphatase inhibitors, retest, confirmation, biochemical, colorimetric, single concentration; shares compounds with Scp-1 inhibitor; recombinant SCP-1 catalytic domain, phosphate release, malachite green absorbance; inhibition, % at 20 µM; actives 61% (n = 2,500); AID 540281, 2011;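 also: plate controls were DMSO with enzyme for no effect and buffer wells lacking enzyme for full effect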
# Scp-1 MG ctr = colorimetric readout interference by compounds, confirmation, artefact control for Scp-1 inhibitor project, biochemical, single concentration; shares compounds with Scp-1 inhibitor; Colorimetric interference counterscreen, malachite green absorbance 630 nm; 2,500 tested, under 10 active; apparent inhibition (interference), % at 20 µM; AID 540313, 2011;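 also: compounds added after enzyme reaction finished so only phosphate colour detection is probed; plate controls were DMSO wells with completed Scp-1 reaction for no effect and substrate wells lacking enzyme for full effect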
# Scp-1 Tm shift = Scp-1 binding by thermal shift, confirmation, orthogonal assay for Scp-1 inhibitor project, biophysical, differential scanning fluorimetry; shares compounds with Scp-1 inhibitor; Recombinant SCP1, Sypro Orange thermal shift Tm; thermal shift relative to vanadate control, % at 40 µM; actives 25% (n = 1,500); AID 540329, 2011;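 active = substances whose mean melting-temperature shift, as a percentage of the reference inhibitor's shift, reaches about 5.3%, limit read from the data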;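 also: 0% = Tm of DMSO wells and 100% = Tm with sodium orthovanadate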
# Numbers without * were called inactive; x = no result shown.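 The calls were made as follows, unless noted: active = inhibition of at least 30% at 20 µM; inactive = the rest.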
SMILES,STEP inh,Scp-1 inhibitor,DNMT1 block,Rpn11 inh,LMPTP block,Scp-1 conf,Scp-1 MG ctr,others
CC(=O)c1ccc(OCCOc2ccc([N+](=O)[O-])cc2)cc1,0,-10,2,-3,0,x,x,
Cn1nnnc1Sc1ncnc2scc(-c3ccc(C(F)(F)F)cc3)c12,1,-8,11,6,0,x,x,
COc1ccc(C2=NN(C(=O)c3cccc([N+](=O)[O-])c3)C(c3cccc([N+](=O)[O-])c3)C2)cc1 (stereo unspecified),-3,-18,-5,-4,2,x,x,
Cc1nc(S(=O)(=O)Nc2ccccc2C(=O)NCC2CC2)cn1C,0,-10,1,2,-1,x,x,
Cc1occc1C(=O)N(C)Cc1nc(-c2ccc(Cl)cc2)no1,0,8,-4,-6,1,x,x,
Cn1nc(C(=O)Nc2ccc(-n3cnnn3)cc2)c2ccccc2c1=O,3,99*,-2,4,1,70*,-11,Scp-1 Tm shift=-27
O=C(NCc1cccnc1)c1cccc(S(=O)(=O)N2CCOCC2)c1,4,64*,-3,-2,-1,-15,-10,
NC1(C#Cc2ccc3oc(=O)c(-n4cc(C5(O)CCCCC5)nn4)cc3c2)CCCCC1,4,-6,2,5,0,x,x,
CCC[N+]1(CC#CC2(O)CCCCC2)CCOCC1,-3,59*,3,-6,-1,77*,-22,Scp-1 Tm shift=-6
NC(=O)c1ccsc1NC(=O)COC(=O)c1cc(Cl)ccc1O,2,1,-8,0,4,x,x,
COCCNC(=O)C1(C)CCCN(C(=O)c2ccccc2F)C1 (stereo unspecified),0,x,2,-2,-1,x,x,
COCCn1nnnc1C(C(C)C)N1CCSCC1 (stereo unspecified),-1,67*,1,0,-2,-5,-12,
O=C(NNC(=O)c1ccccc1O)c1cc2ccccc2o1,-3,-13,-2,2,0,x,x,
COc1ccc(-c2nn(-c3ccccc3)cc2C=O)cc1[N+](=O)[O-],5,-6,5,24,9,x,x,
O=C(O)CCNc1ccc(Cl)cc1,1,52*,19,-5,1,43*,-14,Scp-1 Tm shift=-21
O=C(COC(=O)c1cnccn1)NCCc1ccc(Cl)cc1,1,-7,-6,2,0,x,x,
COCCCn1nnnc1SCC(=O)Nc1nc(C)c(C)s1,2,52*,-3,-1,0,-10,-11,
CC(Oc1cccc([N+](=O)[O-])c1)C(=O)NCCC1=CCCCC1 (stereo unspecified),1,59*,-5,-3,0,-13,-14,
COc1ccc(C2CCCN2CC(O)COc2ccccc2C(C)C)cc1 (stereo unspecified),0,61*,0,5,1,-22,-18,
Cc1c(NC(=O)CC2NC(=O)NC2=O)c(=O)n(-c2ccccc2)n1C (stereo unspecified),x,x,x,x,x,-8,-8,
CCOc1ccc(C(=O)Nc2cccc(-c3cc4ccccc4oc3=O)c2)cc1[N+](=O)[O-],9,93*,-1,9,2,28,-11,
CCC1SC2=NC(C)=C(C(=O)OCC(C)C)C(/C=C/c3ccccc3OC)N2C1=O (stereo unspecified),2,6,-4,3,-1,x,x,
COc1cccc(C2/C(=C(/O)c3ccc4c(c3)CC(C)O4)C(=O)C(=O)N2CC2CCCO2)c1 (stereo unspecified),0,-2,0,-2,1,x,x,
N#Cc1cc([N+](=O)[O-])ccc1NC(=O)CSc1n[nH]c(=O)[nH]c1=O,0,-2,-1,-4,-2,x,x,
CCc1cc(=O)oc2cc(C)c(CN3CCCCC3)c(O)c12,10,-11,9,6,0,x,x,
SMILES,STEP inh,Scp-1 inhibitor,DNMT1 block,Rpn11 inh,LMPTP block,Scp-1 conf,Scp-1 MG ctr,others
CCc1ccc(NC(=O)Cn2cnc3c(=O)n(C)c(=O)n(C)c32)cc1,0,28,-1,0,-1,x,x,
COc1ccc(C2Nc3cccc(O)c3C(=O)N2Cc2ccccc2)cc1COc1ccc(NC(C)=O)cc1 (stereo unspecified),0,x,-26,4,4,x,x,
CCNC(=O)C1(C)CCN(C(=O)c2cccc(Cl)c2)C1 (stereo unspecified),-3,x,6,-9,-2,x,x,
Cn1c(SCC(=O)N/N=C/C=C/c2ccco2)nc2ccccc21,-1,73*,57*,-31,28,62*,-9,Scp-1 Tm shift=1
COCCCn1cc(CN2CC(N3CCSCC3)CS2(=O)=O)nn1 (stereo unspecified),x,x,x,x,-1,x,x,
COc1ccccc1N(CC(=O)Nc1ccc2c(c1)OCO2)S(=O)(=O)c1ccccc1,-2,99*,1,-6,-1,19,-9,
Cc1ccc(S(=O)(=O)Nc2cnn(-c3ccccc3)c(=O)c2Cl)cc1,1,-6,-1,1,-1,x,x,
COc1cc(NC(=S)N2CCCC(CO)C2)cc(OC)c1 (stereo unspecified),15,70*,5,4,1,-8,-5,
CC(C)c1nnc(NC(=O)Cc2cccs2)s1,0,-3,-2,-3,-2,x,x,
Cc1ccccc1OCc1nnc(SCC(=O)Nc2ccc3c(c2)OCO3)n1C,-2,-2,-2,8,-2,x,x,
O=C1C=CC(=Nc2cccc3c2C(=O)c2ccccc2-3)O1,1,61*,42,-53,13,-20,-22,
CCOc1cccc(C(=O)Nc2cccc(-c3nnc(-c4ccccc4)o3)c2)c1,2,0,-1,0,4,x,x,
COc1ccccc1-c1oc2ccccc2c1C#CC1(O)CCCCC1,-1,89*,-5,1,1,8,-20,

# Screening data as filed in PubChem.
